The target of assay [1] is Carbonic anhydrase 1 (Homo sapiens) (UniProt P00915). The assay is described as follows: Activation of recombinant human carbonic anhydrase 1 incubated for 15 mins prior to testing by stopped flow CO2 hydrase assay. The method in brief: (§1)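 CO2 hydration followed 5–10 s in stopped-flow instrument; phenol red 0.2 mM read at 557 nm; 10 mM HEPES pH 7.4, 0.1 M NaClO4 for ionic strength; saturated CO2 solutions in water at 25°C as substrate. Activator stocks 10 mM in assay buffer, diluted down to 0.01 nM; enzyme and activator preincubated 15 min at room temperature. Activation constant from competitive steady-state equation.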
Sequence of Carbonic anhydrase 1 (Homo sapiens) (P00915 2-261 limits assumed): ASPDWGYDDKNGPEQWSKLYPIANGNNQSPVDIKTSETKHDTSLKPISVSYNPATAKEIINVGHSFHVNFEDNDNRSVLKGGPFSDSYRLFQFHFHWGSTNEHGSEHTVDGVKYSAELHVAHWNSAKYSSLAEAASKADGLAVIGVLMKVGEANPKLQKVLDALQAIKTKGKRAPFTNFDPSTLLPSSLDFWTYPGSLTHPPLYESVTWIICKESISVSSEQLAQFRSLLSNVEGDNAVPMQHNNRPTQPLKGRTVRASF

Assay [2] addresses Carbonic anhydrase 2 (Homo sapiens) (UniProt P00918). In words: Activation of recombinant human carbonic anhydrase 2 incubated for 15 mins prior to testing by stopped flow CO2 hydrase assay. The method, boiled down: as §1

Molecules are shown by their SMILES.

`Nc1ncn(C(=O)Nc2ccc(Cc3ccc(NC(=O)n4cnc(N)n4)cc3)cc2)n1`: the KA in assay [1] came out at 0.94 nM; in assay [2] it was 0.05 nM.

`CCCCCCCCCCCCCCCCCCNC(=O)n1cnc(N)n1`: the KA in assay [1] was determined as 987 nM; in assay [2], 1680 nM.

As for `Nc1ncn(C(=O)NCCCCCCCCNC(=O)n2cnc(N)n2)n1`, the KA in assay [1] is 11.1 nM; in assay [2] it was 65 nM.

With `COc1cc(-c2ccc(NC(=O)n3cnc(N)n3)c(OC)c2)ccc1NC(=O)n1cnc(N)n1`, the KA in assay [1] came to 637 nM; in assay [2] it was 1680 nM.

Consider `Nc1ncn(C(=O)NCCCCNC(=O)n2cnc(N)n2)n1`, for which the KA was 74 nM in assay [1] and 91 nM in assay [2].

As for `O=C(O)c1ncn(C(=O)NCCCCCCNC(=O)n2cnc(C(=O)O)n2)n1`, the KA in assay [1] came out at 13.7 nM; in assay [2], 6700 nM.

As to `CCCCNC(=O)n1cnc(N)n1`, the KA in assay [1] is 6.1 nM; in assay [2], 1.7 nM.

Turning to `CCCCCCNC(=O)n1cnc(N)n1`, the KA in assay [1] was 123 nM; in assay [2], 345 nM.

As for `Cc1ccc(NC(=O)n2cnc(N)n2)cc1NC(=O)n1cnc(N)n1`, the KA in assay [1] turned out to be 4.2 nM; in assay [2], 826 nM.

On to `Nc1ncn(C(=O)Nc2ccc(-c3ccc(NC(=O)n4cnc(N)n4)cc3)cc2)n1`, for which the KA is 0.81 nM in assay [1] and 14.1 nM in assay [2].

For `CC1(C)CC(NC(=O)n2cnc(N)n2)CC(C)(CNC(=O)n2cnc(N)n2)C1` (stereo not drawn), the KA was 993 nM in assay [1] and 1570 nM in assay [2].

Turning to `Nc1ncn(C(=O)Nc2ccc(NC(=O)n3cnc(N)n3)cc2)n1`, the KA amounted to 65 nM in assay [1] and 0.12 nM in assay [2].

Take `Nc1ncn(C(=O)NCCCCCCCCCCCCNC(=O)n2cnc(N)n2)n1`: the KA in assay [1] came out at 982 nM; in assay [2], 79 nM.

Turning to `Nc1ncn(C(=O)NCCCCCCNC(=O)n2cnc(N)n2)n1`, the KA in assay [1] came out at 42 nM; in assay [2] it was 14.6 nM.
